The values that follow come from ChEMBL document CHEMBL1833877, “Antinociceptive properties of bergenin” (J Nat Prod, 2011).

The source made the active and inactive calls.

For series [1], the system named is Mus musculus. The series is described as follows: Antinociceptive activity against Freund's complete adjuvant-induced paw inflammation in mouse assessed as reduction in paw edema at 50 mg/kg, ip administered 40 mins before CFA challenge measured after 2 hrs. The format is functional, organism-based. More on the design: dose 50 mg/kg. In short, it runs like this: (§1)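 CFA (20 μL, 1 mg/mL heat-killed M. tuberculosis) was injected sc into the right hind plantar surface. Treatment was ip in 2% DMSO/saline 40 min before. Paw volume was read by plethysmometer before and after CFA, and edema taken as the volume difference (mm3/paw). n = 6 mice/group, means ± SEM, two-way ANOVA with Bonferroni.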

The subject of series [2] is Mus musculus. The series is described as follows: Toxicity in mouse assessed as renal function measuring serum creatinine level at 50 mg/kg, ip for seven consecutive days relative to control. The series is classed as organism-based. More on the design: dose 50 mg/kg, route intraperitoneal. The following applies: in vivo. In short, it runs like this: (§2)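 Once-daily ip dosing for seven consecutive days in male mice (22–28 g), with vehicle (2% DMSO in saline) as control. At the end of treatment, blood taken from the retro-orbital plexus under light anesthesia. Serum obtained without anticoagulant by centrifugation at 2500 rpm for 15 min, then assayed biochemically for urea and creatinine. Means ± SEM, 6–9 animals per group.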

The subject of series [3] is Mus musculus. As to the kind of experiment: Antinociceptive activity against formalin-induced pain in mouse assessed as paw licking during early phase (0 to 10 mins) at 100 mg/kg, ip administered 40 mins before formalin challenge. The series is classed as functional, organism-based. The arrangement: dose 100 mg/kg. The essentials:
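Mice were acclimated 30 min in an observation chamber, then given 20 μL of 2.5% formalin sc into the dorsal hind paw. Dosing was ip (2% DMSO/saline vehicle) 40 min beforehand. Time spent licking the injected paw was scored over 0–10 min and 10–60 min. n = 6/group, means ± SEM, ANOVA with Tukey.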

Series [4] concerns Mus musculus. As to the kind of experiment: Toxicity in mouse assessed as renal function measuring serum urea level at 50 mg/kg, ip for seven consecutive days relative to control. The series is classed as organism-based. The arrangement: dose 50 mg/kg, route intraperitoneal. The following applies: in vivo. The essentials:
as §2

Series [5] has as its system Mus musculus. The series is described as follows: Toxicity in mouse assessed as gastric ulcer at 50 mg/kg, ip for seven consecutive days relative to control. The arrangement: dose 50 mg/kg, route intraperitoneal. The following applies: in vivo. The series is classed as organism-based, Stomach. The essentials: (§3)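 After 7 daily ip doses, stomachs were cryosectioned at 3 μm and stained with H&E. Sections were scored blind 0–4 for inflammatory infiltrate, edema, epithelial loss and necrosis. Ten fields (40×) were read per section, means ± SEM.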

For series [6], the system named is Mus musculus. As to the kind of experiment: Toxicity in mouse assessed as reduction in corporal mass at 50 mg/kg, ip for seven consecutive days relative to control. The series is classed as organism-based. Particulars: in vivo. More on the design: dose 50 mg/kg, route intraperitoneal. The essentials: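 Male mice (22–28 g) weighed and dosed once daily ip for seven consecutive days with test agent or vehicle (2% DMSO in saline). Body mass, general appearance and toxic signs followed and compared with vehicle-treated mice. Data are means ± SEM, 6–9 animals per group.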

In series [7] the test system is Mus musculus. The series is described as follows: Toxicity in mouse assessed as change in general appearance at 100 mg/kg, ip for seven consecutive days relative to control. The series is classed as organism-based. More on the design: dose 100 mg/kg, route intraperitoneal. Particulars: in vivo. The essentials:
(§4)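 Mice were weighed and dosed ip once daily for 7 consecutive days, vehicle controls alongside, and monitored for toxic signs and general appearance. At the end, retro-orbital blood was taken under light anesthesia for leukocyte counts. Serum, from blood centrifuged at 2500 rpm for 15 min without anticoagulant, was used for ALT and AST.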

Series [8] relates to Mus musculus. As to the kind of experiment: Toxicity in mouse assessed as inflammatory cell infiltrate in gastric mucosa at 100 mg/kg, ip for seven consecutive days relative to control. The series is classed as organism-based. The arrangement: dose 100 mg/kg, route intraperitoneal. Particulars: in vivo. The essentials:
as §3

Series [9] has as its system Mus musculus. As to the kind of experiment: Toxicity in mouse assessed as change in general appearance at 50 mg/kg, ip for seven consecutive days relative to control. The format is organism-based. The arrangement: dose 50 mg/kg, route intraperitoneal. Particulars: in vivo. In short, it runs like this: as §4
For series [10], the system named is Mus musculus. The series is described as follows: Toxicity in mouse assessed as liver function measuring serum AST level at 50 mg/kg, ip for seven consecutive days relative to control. The series is classed as organism-based. The arrangement: dose 50 mg/kg, route intraperitoneal. The following applies: in vivo. In short, it runs like this:
as §4

Series [11] relates to Mus musculus. As to the kind of experiment: Inhibition of IL1-beta production in Freund's complete adjuvant-induced mouse at 100 mg/kg, ip administered 40 mins before CFA challenge measured after 2 hrs by ELISA. The format is functional, organism-based. More on the design: dose 100 mg/kg. In short, it runs like this: (§5)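 CFA was given intraplantar, with ip dosing (2% DMSO/saline vehicle) 40 min earlier. At 2 h, paw skin was taken under terminal halothane anesthesia. Tissue was extracted (100 mg/mL PBS with 0.4 M NaCl, 0.05% Tween 20 and protease inhibitors) and centrifuged at 3000g for 10 min. Supernatant was assayed by mouse ELISA, in pg/mL. n = 6/group.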
On the technique in general: ELISA stands for enzyme-linked immunosorbent assay.

Series [12] concerns Mus musculus. As to the kind of experiment: Toxicity in mouse assessed as liver function measuring serum ALT level at 100 mg/kg, ip for seven consecutive days relative to control. The arrangement: dose 100 mg/kg, route intraperitoneal. Particulars: in vivo. The series is classed as organism-based. The essentials:
as §4

The test system of series [13] is Mus musculus. The series is described as follows: Antinociceptive activity against Freund's complete adjuvant-induced paw inflammation in IL10-deficient C57BL/6 mouse assessed as reduction in mechanical hyperalgesia at 100 mg/kg, ip administered 40 mins before CFA challenge measured 2 to 6 hrs. The series is classed as functional, organism-based. The arrangement: dose 100 mg/kg. In short, it runs like this: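 Mice, lightly halothane-anesthetized, got 20 μL complete Freund's adjuvant (1 mg/mL heat-killed M. tuberculosis in paraffin oil/mannide monooleate) sc into the right hind plantar surface. Treatment was ip in 2% DMSO/saline 40 min before CFA. Mechanical threshold was read with von Frey filaments by the up-down method at 2, 4 and 6 h. n = 6 mice/group, means ± SEM, two-way ANOVA with Bonferroni.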

The test system of series [14] is Mus musculus. As to the kind of experiment: Antinociceptive activity against Freund's complete adjuvant-induced paw inflammation in mouse assessed as reduction in paw edema at 50 mg/kg, ip administered 40 mins before CFA challenge measured after 4 hrs. The format is functional, organism-based. More on the design: dose 50 mg/kg. The essentials:
as §1

The test system of series [15] is Mus musculus. The series is described as follows: Toxicity in mouse assessed as gastric inflammation at 100 mg/kg, ip for seven consecutive days relative to control. The format is organism-based, Stomach. The arrangement: dose 100 mg/kg, route intraperitoneal. Particulars: in vivo. The essentials: as §3
Series [16] deals with Mus musculus. The series is described as follows: Inhibition of IL1-beta production in Freund's complete adjuvant-induced mouse at 50 mg/kg, ip administered 40 mins before CFA challenge measured after 2 hrs by ELISA. The format is functional, organism-based. More on the design: dose 50 mg/kg. In short, it runs like this:
as §5

For series [17], the system named is Mus musculus. The series is described as follows: Inhibition of TNF-alpha production in Freund's complete adjuvant-induced mouse at 100 mg/kg, ip administered 40 mins before CFA challenge measured after 2 hrs by ELISA. The series is classed as functional, organism-based. The arrangement: dose 100 mg/kg. In short, it runs like this: as §5
Series [18] relates to Mus musculus. As to the kind of experiment: Antinociceptive activity in ip dosed mouse assessed as inhibition of acetic acid-induced abdominal constrictions administered 40 mins before acetic acid challenge measured for 30 mins. The format is functional, organism-based. The following applies: Abdomen. The essentials: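 Dosing was ip in 2% DMSO/saline 40 min before ip acetic acid (0.8% v/v, 10 mL/kg). Writhes (abdominal contraction with hind-limb stretching) were counted over 0–30 min. n = 6 mice/group, means ± SEM, ANOVA with Tukey.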

For series [19], the system named is Mus musculus. The series is described as follows: Toxicity in mouse assessed as necrosis in gastric mucosa at 100 mg/kg, ip for seven consecutive days relative to control. The series is classed as organism-based. The arrangement: dose 100 mg/kg, route intraperitoneal. Particulars: in vivo. In short, it runs like this: as §3
Series [20] relates to Mus musculus. As to the kind of experiment: Toxicity in mouse assessed as gastric ulcer at 100 mg/kg, ip for seven consecutive days relative to control. The format is organism-based, Stomach. The arrangement: dose 100 mg/kg, route intraperitoneal. Particulars: in vivo. The essentials:
as §3

In series [21] the test system is Mus musculus. As to the kind of experiment: Antinociceptive activity against Freund's complete adjuvant-induced paw inflammation in mouse assessed as reduction in paw edema at 100 mg/kg, ip administered 40 mins before CFA challenge measured after 4 hrs. The series is classed as functional, organism-based. The arrangement: dose 100 mg/kg. In short, it runs like this: as §1

For `COc1c(O)cc2c(c1O)[C@@H]1O[C@H](CO)[C@@H](O)[C@H](O)[C@H]1OC2=O` [BERGENIN], the result in [1], in series [3], in series [13], in series [14] and in series [21] was Active. Moreover, the Activity entry in series [2], in series [4], in series [5], in [6], in series [7] and in series [8] was “Non-toxic” each time. For the same compound, the Activity result in [9] is “Non-toxic”; in series [10] it was “Non-toxic”; in [12], “Non-toxic”; in [15], “Non-toxic”; in series [18], “Dose-dependent effect”; in [19], “Non-toxic”. For the same compound, the Activity entry in series [20] is “Non-toxic”. The inhibition entry in [11], in series [16] and in [17] was “Active” in each case.
